The list is not random: actives were taken first. Their share in the collection is about 12%.
Lmaj promast: Leishmania major promastigote growth inhibition; inhibition, % at 10 µM; hit rate 9% among 200,000; Leishmania major promastigotes, resazurin fluorescence viability; AID 1063;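 further: promastigotes grown with compound for 44 hours at 28 °C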
Wee1 stabilizer: blocks degradation of human Wee1 kinase; P30291; HeLa Luc-Wee1K328M stability, luciferase luminescence; 100% = proteasome inhibitor MG132 effect; reporter increase, % at 5 µM; hit rate 1.2% among 220,000;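 active means activation above the mean of all tested compounds plus 3 SD, set per screening run, cut at about 8.8% in these data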;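 further: cells exposed to compound for 20 h before luminescence read; 0% = DMSO alone and 100% = MG132 at 30 µM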
Arbovirus inh: blocks arbovirus infection. arbovirus infection cell-based antiviral screen. inhibition, % at 10 µM. hit rate 0.37% among 200,000; in the data active means inhibition above about 30%
PKD1 kinase inh: PKD1 (human) kinase inhibition; Q15139; PKD1 kinase fluorescence polarization assay; inhibition, % (test concentration not listed); hit rate 0.056% among 200,000; AID 797
Rad51 HR inh: blocks human Rad51 in homologous recombination; Q06609; hRad51 DNA strand exchange, fluorescence dequenching; inhibition, % at 10 µM; hit rate 0.085% among 200,000;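 active means inhibition above 40% at the single screening dose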;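 further: 0% = DMSO control wells and 100% = blanks with heterologous ssDNA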
Target sequence (Q06609 whole entry, looked up): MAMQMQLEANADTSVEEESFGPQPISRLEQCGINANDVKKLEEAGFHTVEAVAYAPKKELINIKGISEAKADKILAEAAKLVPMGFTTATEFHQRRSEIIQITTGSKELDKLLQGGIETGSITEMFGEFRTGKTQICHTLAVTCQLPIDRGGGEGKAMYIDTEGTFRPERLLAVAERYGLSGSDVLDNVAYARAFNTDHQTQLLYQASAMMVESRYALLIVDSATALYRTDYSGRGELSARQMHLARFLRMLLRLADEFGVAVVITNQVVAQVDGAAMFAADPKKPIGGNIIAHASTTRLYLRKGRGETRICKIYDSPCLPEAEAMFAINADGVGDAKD
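System: hRad51 filaments on single-stranded DNA; reagent: Fluorescein- and BHQ1-tagged 47-mer duplex; compound dosing: one concentration, 10 µM final; timing: filaments 15 min 37 °C, then compound 30 min; measured by: fluorescein emission 520 nm, excitation 485 nm; benchmarks: per-plate controls and blanks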
CHOP inh: blocks CHOP induction under ER stress | CHO-K1 CHOP-promoter luciferase, tunicamycin-induced, 15-18 h | hit rate 3.8% among 220,000 | inhibition, % at 10 µM | AID 2732;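 active means compounds that reduced the stress-induced luciferase reporter signal by more than about 70% of percent inhibition, limit read from the data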;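 further: 0% = tunicamycin plus vehicle and 100% = wells without tunicamycin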
CHOP inh conf: confirmation of CHOP induction inhibitors | shares compounds with CHOP inh | CHO-CHOP promoter luciferase reporter, tunicamycin-induced, luminescence | inhibition, % at 10 µM | hit rate 45% among 2,100;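 active means mean of three repeat readings of reporter signal inhibition above a set limit, cut at about 70% in these data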;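 further: 0% = tunicamycin plus vehicle and 100% = wells lacking tunicamycin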
Numbers without * were called inactive. Unless noted, no stated cut-off is given here; in the data, active means inhibition above about 50%; inactive means the rest.

CCOCC(=O)Nc1cc(Cl)ccc1C was read as Lmaj promast -2, Wee1 stabilizer -2, Arbovirus inh 1, PKD1 kinase inh -1, Rad51 HR inh 35 and CHOP inh 9.
Screening COc1ccc(NC(=O)/C(Cl)=C(/Cl)S(=O)(=O)Cc2ccc(C)cc2)cn1 returned Lmaj promast 22, Wee1 stabilizer 2, Arbovirus inh -36, PKD1 kinase inh -7, Rad51 HR inh -4 and CHOP inh conf 118*.
`COC(=O)c1ccc(N/C=C\C(=O)c2ccc3c(c2)OCO3)cc1` gave Lmaj promast -6, Wee1 stabilizer -1, Arbovirus inh -9, PKD1 kinase inh 6, Rad51 HR inh 2 and CHOP inh -18.
Screening COc1cccc(C2CC(c3cccs3)=NN2C(=O)CSc2nc3c(cnn3-c3ccc(F)cc3)c(=O)[nH]2)c1OC (stereo unspecified) returned Lmaj promast 28, Wee1 stabilizer 2, Arbovirus inh 2, PKD1 kinase inh -3, Rad51 HR inh 1 and CHOP inh 34.
`N#Cc1c(NCCN)nc(-c2ccccc2)c2c1CCCC2` gave Lmaj promast 85*, Wee1 stabilizer 5, Arbovirus inh -26, PKD1 kinase inh 2, CHOP inh 108* and CHOP inh conf 59.
Cc1cccc(NC(=O)CNC(=O)COc2cc(F)ccc2[N+](=O)[O-])c1C was read as Lmaj promast -1, Wee1 stabilizer 4, Arbovirus inh -3, PKD1 kinase inh 2, Rad51 HR inh 2 and CHOP inh 13.
COc1ccccc1-c1cc(C(F)(F)F)nc(S(=O)(=O)CCCC(=O)NCc2ccc(F)cc2)n1 was read as Lmaj promast 4, Wee1 stabilizer 4, Arbovirus inh -35, PKD1 kinase inh 6, Rad51 HR inh -5, CHOP inh 100* and CHOP inh conf -95.
Screening COc1cc(/C=C/C(=O)OC2CC3CCC2(C)C3(C)C)ccc1O (stereo unspecified) returned Rad51 HR inh -5, CHOP inh 100* and CHOP inh conf 102*.
`Cc1ccc(N=C2NC(=O)/C(=C/c3cccnc3)S2)c(C)c1` gave Wee1 stabilizer 2 and CHOP inh 25.
CC1Cc2ccccc2N1CC(=O)c1c(N)n(Cc2ccccc2)c(=O)n(C)c1=O (stereo unspecified) was read as Lmaj promast 29, Wee1 stabilizer -1, Arbovirus inh -7, PKD1 kinase inh -1, Rad51 HR inh -12 and CHOP inh 60.
Screening N#Cc1cc(C(=O)c2cc(Cl)ccc2O)cn(-c2ccccc2)c1=O returned Lmaj promast 3, Wee1 stabilizer 3, Arbovirus inh 9, PKD1 kinase inh -8, Rad51 HR inh -9 and CHOP inh 14.
`Cc1cc2nnc(SCC(=O)Nc3cccc(S(=O)(=O)N4CCOCC4)c3)n2c2ccccc12` gave Lmaj promast 0, Wee1 stabilizer 2, Arbovirus inh 12, PKD1 kinase inh -6, Rad51 HR inh -10 and CHOP inh 21.
For CCCC(NCC(O)COc1ccc(-c2ccccc2)cc1)c1ccccc1 (stereo unspecified) the results were Lmaj promast 82*, Wee1 stabilizer 8, Arbovirus inh -40, PKD1 kinase inh -1, Rad51 HR inh -6, CHOP inh 103* and CHOP inh conf 125*.
Screening Nc1nc(SCc2ccc(Cl)cc2Cl)nc2nc3c(cc12)CCCC3 returned Lmaj promast 10, Wee1 stabilizer -3, Arbovirus inh -24, PKD1 kinase inh -3, Rad51 HR inh -20, CHOP inh 103* and CHOP inh conf -38.
`O=C(COC(=O)/C=C/C(=O)OCC(=O)NC12CC3CC(CC(C3)C1)C2)NC12CC3CC(CC(C3)C1)C2` gave Lmaj promast -2, Wee1 stabilizer -3, Arbovirus inh -37, PKD1 kinase inh -9, Rad51 HR inh 28, CHOP inh 105* and CHOP inh conf -12.
`O=C(COC(=O)Cc1c(Cl)cccc1Cl)Nc1ccc(OC(F)(F)F)cc1` gave Lmaj promast -4, Wee1 stabilizer 1, Arbovirus inh -2, PKD1 kinase inh -11, CHOP inh 109* and CHOP inh conf 86*.
